The values that follow come from ChEMBL document CHEMBL1770100, “Design and synthesis of N-phenylacetyl (sulfonyl) 4,5-dihydropyrazole derivatives as potential antitumor agents” (Bioorg Med Chem Lett, 2011).

A word on the IC50: it is the point on the concentration scale where inhibition reaches its midpoint.

Assay [1] relates to HepG2. Put plainly: Cytotoxicity against human HepG2 after 48 hrs by MTT assay. In kind it is functional, cell-based. The following applies: HepG2, 48 h. The gist of the method: (§1)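 Log-phase cells in RPMI 1640 with 10% FBS, diluted to 3 × 10⁴ cells/mL and seeded in 96-well plates. After 24 h at 37 °C, 5% CO₂, samples at pre-set concentrations were added to six wells, with 5-fluorouracil as positive reference. Exposure was 48 h. MTT at 2.5 mg/mL in PBS was added for 4 h, formazan dissolved in DMSO, A570 read. IC50 = concentration giving 50% survival. Three experiments in triplicate, mean ± SD.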

Assay [2] relates to PC-3. Kind of assay: Cytotoxicity against human PC3 after 48 hrs by MTT assay. In kind it is functional, cell-based. To be noted: PC-3, 48 h. The essentials:
as §1
For orientation: Formazan colour is commonly taken as a measure of viable cells.

For assay [3], the system named is SGC-7901. Kind of assay: Cytotoxicity against human SGC7901 after 48 hrs by MTT assay. In kind it is functional, cell-based. To be noted: SGC-7901, 48 h. The essentials: as §1
Assay [4] can be described thus: Selectivity index, ratio of IC50 for Thermus aquaticus taq polymerase to IC50 for telomerase.
Assay [5] concerns the target DNA polymerase I, thermostable (Thermus aquaticus, UniProt P19821). Kind of assay: Inhibition of Thermus aquaticus taq polymerase.
Assay [6] addresses Telomerase reverse transcriptase (Homo sapiens, UniProt O14746). Put plainly: Inhibition of telomerase activity expressed in human SGC7901 cells by SYBER green dye based TRAP. In kind it is cell-based, SGC-7901. The essentials:
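Modified TRAP assay using total cell lysate of SGC-7901 as the telomerase source. Lysate protein was measured by Bio-Rad assay against BSA standards. Extension products were resolved on 10% polyacrylamide gels and stained with SYBR Green. Reported as IC50.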

Chain of DNA polymerase I, thermostable (P19821 whole entry): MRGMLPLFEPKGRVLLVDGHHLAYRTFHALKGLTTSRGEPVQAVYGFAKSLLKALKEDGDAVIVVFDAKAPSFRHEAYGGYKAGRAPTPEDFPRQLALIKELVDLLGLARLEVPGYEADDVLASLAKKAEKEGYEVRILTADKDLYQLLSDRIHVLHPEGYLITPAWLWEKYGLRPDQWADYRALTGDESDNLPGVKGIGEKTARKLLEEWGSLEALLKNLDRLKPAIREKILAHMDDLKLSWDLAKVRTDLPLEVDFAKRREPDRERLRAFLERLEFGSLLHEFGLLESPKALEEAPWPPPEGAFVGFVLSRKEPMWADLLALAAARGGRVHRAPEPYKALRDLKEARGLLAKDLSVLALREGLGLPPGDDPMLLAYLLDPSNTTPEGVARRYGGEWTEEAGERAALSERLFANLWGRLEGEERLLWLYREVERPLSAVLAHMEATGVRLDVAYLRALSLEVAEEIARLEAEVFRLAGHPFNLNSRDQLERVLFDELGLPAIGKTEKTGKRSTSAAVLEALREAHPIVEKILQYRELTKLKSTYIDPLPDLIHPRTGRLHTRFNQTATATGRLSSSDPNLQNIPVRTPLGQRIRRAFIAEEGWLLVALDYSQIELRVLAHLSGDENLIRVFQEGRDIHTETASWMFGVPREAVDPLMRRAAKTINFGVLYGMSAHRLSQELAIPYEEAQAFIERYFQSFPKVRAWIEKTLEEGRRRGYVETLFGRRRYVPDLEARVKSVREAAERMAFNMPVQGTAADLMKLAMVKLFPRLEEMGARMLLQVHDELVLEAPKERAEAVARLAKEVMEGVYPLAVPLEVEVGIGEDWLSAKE
Chain of Telomerase reverse transcriptase (O14746 whole entry): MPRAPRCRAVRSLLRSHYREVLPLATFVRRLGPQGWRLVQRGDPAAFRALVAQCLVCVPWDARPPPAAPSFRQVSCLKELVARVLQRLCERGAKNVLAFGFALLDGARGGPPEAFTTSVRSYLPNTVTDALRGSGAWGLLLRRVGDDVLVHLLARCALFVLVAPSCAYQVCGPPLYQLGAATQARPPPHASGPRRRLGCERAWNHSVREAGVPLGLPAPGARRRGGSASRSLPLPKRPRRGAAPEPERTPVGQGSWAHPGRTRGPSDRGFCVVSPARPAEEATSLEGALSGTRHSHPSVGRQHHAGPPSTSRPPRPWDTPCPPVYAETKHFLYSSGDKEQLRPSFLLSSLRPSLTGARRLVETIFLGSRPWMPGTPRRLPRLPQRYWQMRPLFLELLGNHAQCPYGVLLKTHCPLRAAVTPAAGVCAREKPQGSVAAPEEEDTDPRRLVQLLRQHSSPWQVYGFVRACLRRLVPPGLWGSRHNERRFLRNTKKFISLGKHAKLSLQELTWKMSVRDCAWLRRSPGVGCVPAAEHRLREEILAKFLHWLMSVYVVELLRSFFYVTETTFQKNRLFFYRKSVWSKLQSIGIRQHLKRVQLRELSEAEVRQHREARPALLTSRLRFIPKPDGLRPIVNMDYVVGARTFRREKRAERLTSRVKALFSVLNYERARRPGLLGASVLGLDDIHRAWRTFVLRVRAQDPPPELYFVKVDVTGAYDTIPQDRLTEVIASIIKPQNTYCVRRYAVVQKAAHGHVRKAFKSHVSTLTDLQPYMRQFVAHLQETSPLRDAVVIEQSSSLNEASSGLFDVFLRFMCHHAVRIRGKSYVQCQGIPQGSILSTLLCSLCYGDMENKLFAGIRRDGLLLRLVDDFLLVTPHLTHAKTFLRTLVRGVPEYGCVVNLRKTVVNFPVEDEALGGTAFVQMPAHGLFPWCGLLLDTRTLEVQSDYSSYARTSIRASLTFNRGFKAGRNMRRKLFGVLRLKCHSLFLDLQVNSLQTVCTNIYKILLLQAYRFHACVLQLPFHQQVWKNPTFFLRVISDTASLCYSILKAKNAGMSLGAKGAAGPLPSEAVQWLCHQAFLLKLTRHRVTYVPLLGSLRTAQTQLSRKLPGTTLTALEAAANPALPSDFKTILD

For the compound `CC1=NN(C(=O)CCl)C(c2ccccc2O)C1` (stereo not drawn), the IC50 in assay [1] is 47.9 µM; in assay [2], 20.1 µM; in assay [3] it was 26.8 µM; in assay [5], 20.4 µM; in assay [6] it was 9.5 µM. In addition, in assay [4], the Ratio IC50 worked out at 2.1.

As for `O=c1[nH]cc(F)c(=O)[nH]1` [FLUOROURACIL], the IC50 in assay [1] turned out to be 18.9 µM; in assay [2], 15.7 µM; in assay [3], 31.5 µM.

On to `CC1=NN(C(=O)Cc2ccc([N+](=O)[O-])cc2)C(c2ccccc2O)C1` (stereo not drawn), for which the IC50 in assay [1] was found to be 107 µM; in assay [2], 132 µM; in assay [3], 97.3 µM.

As for `CC1=NN(C(=O)c2ccccc2C)C(c2ccccc2O)C1` (stereo not drawn), the IC50 in assay [1] was 95.2 µM; in assay [2], 106 µM; in assay [3] it was 104 µM; in assay [5], 50.5 µM; in assay [6] it was 24.5 µM. Besides, the Ratio IC50 in assay [4] amounted to 2.1.

For `CC1=NN(S(=O)(=O)c2ccc(C)cc2)C(c2ccccc2O)C1` (stereo not drawn), the IC50 in assay [1] was determined as 66.8 µM; in assay [2] it was 85.5 µM; in assay [3], 73.6 µM; in assay [5], 30 µM; in assay [6], 16.8 µM. Moreover, the Ratio IC50 in assay [4] was determined as 1.9.

Consider `CC1=NN(C(=O)c2ccccc2)C(c2cccc(C)c2O)C1` (stereo not drawn), for which the IC50 in assay [1] was determined as 177 µM; in assay [2] it was 154 µM; in assay [3], 150 µM.

As for `CC[n+]1c(-c2ccccc2)c2cc(N)ccc2c2ccc(N)cc21` [HOMIDIUM BROMIDE], the IC50 in assay [6] came to 2.6 µM.

On to `CC1=NN(S(=O)(=O)c2ccccc2)C(c2ccccc2O)C1` (stereo not drawn), for which the IC50 came to 57.2 µM in assay [1]; 50.6 µM in assay [2]; 66.4 µM in assay [3]; 31 µM in assay [5]; 17.3 µM in assay [6]. Besides, the Ratio IC50 in assay [4] was 1.8.

In the case of `CC1=NN(C(=O)c2ccccc2)C(c2ccccc2O)C1` (stereo not drawn), the IC50 stood at 29.4 µM in assay [1]; 30.9 µM in assay [2]; 21.2 µM in assay [3]; 8 µM in assay [5]; 4 µM in assay [6]. The Ratio IC50 in assay [4] worked out at 2.

Take `CC1=NN(C(=O)c2ccccc2Cl)C(c2ccccc2O)C1` (stereo not drawn): the IC50 in assay [1] came to 95.5 µM; in assay [2], 84.2 µM; in assay [3] it was 103 µM; in assay [5] it was 36 µM.

With `CC1=NN(C(=O)c2ccc(C)cc2)C(c2ccccc2O)C1` (stereo not drawn), the IC50 amounted to 78.9 µM in assay [1], 116 µM in assay [2], 51.5 µM in assay [3] and 31.5 µM in assay [6].
